Measured values reported in ChEMBL document CHEMBL1132994, “Synthesis and anticonvulsant and neurotoxic properties of substituted N-phenyl derivatives of the phthalimide pharmacophore” (J Med Chem, 2000).
Activity calls are given as the source filed them. No cut-off for these calls is given here.

Key:
Mus musculus [1] = test: Neurotoxicity by rotarod test after intraperitoneal administration at a concentration of 300 mg/kg after 30 minutes; Inactive; assay type: functional, organism-based; design: dose 300 mg/kg
Mus musculus [2] = test: Anticonvulsant activity in mice through seizures induced by maximal electroshock (MES) tests after ip administration at a concentration of 100 mg/kg after 30 min; Inactive; assay type: functional, organism-based; design: dose 100 mg/kg
Mus musculus [3] = test: Anticonvulsant activity in mice through seizures induced by sc pentylenetetrazole (intraperitoneal administration at a concentration of 300 mg/kg after 4 hours; Inactive; assay type: functional, organism-based; design: dose 300 mg/kg
Mus musculus [4] = test: Anticonvulsant activity in mice through seizures induced by maximal electroshock (MES) tests after ip administration at a concentration of 300 mg/kg after 4 hours; Inactive; assay type: functional, organism-based; design: dose 300 mg/kg
Mus musculus [5] = test: Neurotoxicity determined by rotarod test after intraperitoneal administration at a concentration of 300 mg/kg after 4 hours; Inactive; assay type: functional, organism-based; design: dose 300 mg/kg
Mus musculus [6] = test: Anticonvulsant activity in mice through seizures induced by sc pentylenetetrazole (intraperitoneal administration at a concentration of 300 mg/kg after 30 min; Inactive; assay type: functional, organism-based; design: dose 300 mg/kg
Mus musculus [7] = test: Anticonvulsant activity in mice through seizures induced by maximal electroshock (MES) tests after ip administration at a concentration of 300 mg/kg after 4 hours; Active; assay type: functional, organism-based; design: dose 300 mg/kg
Rattus norvegicus [8] = test: Anticonvulsant activity was measured in rats through seizures induced by maximal electroshock (MES) tests by oral administration of drug after 2 hours.; assay type: functional
Outline: (§1)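 Rats given a single oral dose of 30 or 50 mg/kg, depending on compound; MES protection scored at 15, 30, 60, 120 and 240 min. Activity graded by fraction of animals protected (0-25%, 25-50%, 50-75%, 75-100%); neurotoxicity monitored at the same time points.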

Mus musculus [9] = test: Anticonvulsant activity in mice through seizures induced by subcutaneous pentylenetetrazole (scPTZ) tests after ip administration at a concentration of 300 mg/kg after 30 min; Inactive; assay type: functional, organism-based; design: dose 300 mg/kg
Rattus norvegicus [10] = test: (§2) Toxicity screening in rats dosed orally with the compound; No toxicity; assay type: organism-based; conditions: in vivo, po
Rattus norvegicus [11] = test: Effective dose required to assure anticonvulsant protection in 50% of rats dosed orally by scPTZ test.; assay type: functional; conditions: po
Outline: (§3)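 Rats dosed orally; ED50 is the dose giving anticonvulsant protection in 50% of animals in the MES or scPtz test. TD50 is the minimal neurotoxic dose in 50% of animals. Time to peak effect was also determined.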

Rattus norvegicus [12] = test: Anticonvulsant activity was measured in rats through seizures induced by maximal electroshock (MES) tests by oral administration of drug after 30 minutes.; assay type: functional; outline: as §1
Rattus norvegicus [13] = test: Anticonvulsant activity was measured in rats through seizures induced by maximal electroshock (MES) tests by oral administration of drug after 1 hour.; assay type: functional; outline: as §1
[14] = dose eliciting minimal neurological toxicity in 50% of animals.; assay type: organism-based; conditions: rat, in vivo
Rattus norvegicus [15] = test: Anticonvulsant activity was measured in rats through seizures induced by maximal electroshock (MES) tests by oral administration of drug after 15 minutes.; assay type: functional; outline: as §1
Rattus norvegicus [16] = test: Effective dose required to assure anticonvulsant protection in 50% of rats dosed orally by MES test.; assay type: functional; conditions: po; outline: as §3
Mus musculus [17] = test: Anticonvulsant activity in mice through seizures induced by maximal electroshock (MES) tests after ip administration at a concentration of 100 mg/kg after 30 min; Active; assay type: functional, organism-based; design: dose 100 mg/kg
Rattus norvegicus [18] = test: Anticonvulsant activity was measured in rats through seizures induced by maximal electroshock (MES) tests by oral administration of drug after 4 hours.; assay type: functional; outline: as §1
Mus musculus [19] = test: Anticonvulsant activity in mice through seizures induced by maximal electroshock (MES) tests after ip administration at a concentration of 300 mg/kg after 4 hour; Active; assay type: functional, organism-based; design: dose 300 mg/kg
Mus musculus [20] = test: Anticonvulsant activity in mice through seizures induced by subcutaneous pentylenetetrazole (scPTZ) tests after ip administration at a concentration of 300 mg/kg after 4 hours; Inactive; assay type: functional, organism-based; design: dose 300 mg/kg
Mus musculus [21] = test: Neurotoxicity by rotarod test after intraperitoneal administration at a concentration of 300 mg/kg after 4 hours; Active; assay type: functional, organism-based; design: dose 300 mg/kg
Mus musculus [22] = test: Neurotoxicity by rotarod test after intraperitoneal administration at a concentration of 300 mg/kg after 30 minutes; Active; assay type: functional, organism-based; design: dose 300 mg/kg
Mus musculus [23] = test: Anticonvulsant activity in mice through seizures induced by maximal electroshock (MES) tests after ipb administration at a concentration of 300 mg/kg after 4 hours.; Inactive; assay type: functional, organism-based; design: dose 300 mg/kg
Mus musculus [24] = test: Neurotoxicity by rotarod test after intraperitoneal administration at a concentration of 300 mg/kg after 30 minutes; active; assay type: functional, organism-based; design: dose 300 mg/kg
Mus musculus [25] = test: Anticonvulsant activity in mice through seizures induced by maximal electroshock (MES) tests after intraperitoneal administration at a concentration of 100 mg/kg after 30 min; active; assay type: functional, organism-based; design: dose 100 mg/kg
Mus musculus [26] = test: Anticonvulsant activity in mice through seizures induced by maximal electroshock (MES) tests after ip administration at a concentration of 300 mg/kg after 4 hours; active; assay type: functional, organism-based; design: dose 300 mg/kg
Mus musculus [27] = test: Anticonvulsant activity in mice through seizures induced by subcutaneous pentylenetetrazole (scPTZ) tests after ip administration at a concentration of 300 mg/kg after 30 min; Active; assay type: functional, organism-based; design: dose 300 mg/kg
Mus musculus [28] = test: Anticonvulsant activity in mice through seizures induced by subcutaneous pentylenetetrazole (scPTZ) tests after ip administration at a concentration of 300 mg/kg after 4 hours; Active; assay type: functional, organism-based; design: dose 300 mg/kg
Mus musculus [29] = test: Anticonvulsant activity in mice through seizures induced by maximal electroshock (MES) tests after ip administration at a concentration of 100 mg/kg after 30 min; active; assay type: functional, organism-based; design: dose 100 mg/kg
Mus musculus [30] = test: Anticonvulsant activity in mice through seizures induced by subcutaneous pentylenetetrazole (scPTZ) tests after ip administration at a concentration of 300 mg/kg after 30 min; active; assay type: functional, organism-based; design: dose 300 mg/kg
Mus musculus [31] = test: Neurotoxicity by rotarod test after ip administration at a concentration of 300 mg/kg after 30 minutes; Active; assay type: functional, organism-based; design: dose 300 mg/kg
Rattus norvegicus [32] = test: Anticonvulsant activity in rats through seizures induced by maximal electroshock (MES) tests by oral administration of drug at a concentration of 30 mg/kg after 30 minutes; assay type: functional; outline: as §1
Mus musculus [33] = test: Anticonvulsant activity in mice through seizures induced by subcutaneous pentylenetetrazole (scPTZ) test after ip administration at a concentration of 300 mg/kg after 30 min; Inactive; assay type: functional, organism-based; design: dose 300 mg/kg
Rattus norvegicus [34] = test: Anticonvulsant activity was measured in rats through seizures induced by maximal electroshock (MES) tests by oral administration of drug at a concentration of 30 mg/kg after 2 hours.; assay type: functional; outline: as §1
Rattus norvegicus [35] = test: Anticonvulsant activity in rats through seizures induced by maximal electroshock (MES) tests by oral administration of drug at a concentration of 30 mg/kg after 15 minutes; No activity; assay type: functional, organism-based; design: dose 30 mg/kg; outline: as §1
Rattus norvegicus [36] = test: Anticonvulsant activity in rats through seizures induced by maximal electroshock (MES) tests after oral administration at a concentration of 30 mg/kg after 1 hour.; assay type: functional; outline: as §1
Rattus norvegicus [37] = test: as §2; assay type: functional, organism-based
Outline: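 Rats given a single oral dose of 30 or 50 mg/kg, depending on compound. Minimal neurotoxicity was scored at 15, 30, 60, 120 and 240 min after dosing, alongside the MES test. Scores are graded by the percentage of animals affected.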

Mus musculus [38] = test: Anticonvulsant activity in mice through seizures induced by maximal electroshock (MES) tests after intraperitoneal administration at a concentration of 300 mg/kg after 4 hours; Inactive; assay type: functional, organism-based; design: dose 300 mg/kg

O=C1c2ccccc2C(=O)N1c1ccc([N+](=O)[O-])cc1
Activity (Mus musculus [1]): inactive | Activity (Mus musculus [2]): inactive | Activity (Mus musculus [3]): inactive | Activity (Mus musculus [4]): inactive | Activity (Mus musculus [5]): inactive | Activity (Mus musculus [6]): inactive

Cc1c(N)cccc1N1C(=O)c2ccccc2C1=O
Activity (Mus musculus [1]): inactive | Activity (Mus musculus [7]): Active | Activity in animals (Rattus norvegicus [8]): 100% | Activity (Mus musculus [9]): inactive | Toxicity (Rattus norvegicus [10]): No toxicity | ED50 (Rattus norvegicus [11]): > 200 mg/kg | Activity (Mus musculus [3]): inactive | Activity in animals (Rattus norvegicus [12]): 100% | Activity in animals (Rattus norvegicus [13]): 100% | TD50 [14]: > 400 mg/kg | Activity in animals (Rattus norvegicus [15]): 100% | ED50 (Rattus norvegicus [16]): 8 mg/kg | Activity (Mus musculus [17]): Active | Activity (Mus musculus [5]): inactive | Activity in animals (Rattus norvegicus [18]): 100%

Cc1cccc([N+](=O)[O-])c1N1C(=O)c2ccccc2C1=O
Activity (Mus musculus [1]): inactive | Activity (Mus musculus [2]): inactive | Activity (Mus musculus [19]): Active | Activity (Mus musculus [5]): inactive | Activity (Mus musculus [6]): inactive | Activity (Mus musculus [20]): inactive

Cc1cc(N)ccc1N1C(=O)c2ccccc2C1=O
Activity (Mus musculus [7]): Active | Activity (Mus musculus [9]): inactive | Activity (Mus musculus [21]): Active | Activity (Mus musculus [3]): inactive | Activity (Mus musculus [22]): Active | Activity (Mus musculus [17]): Active

O=C1c2ccccc2C(=O)N1c1ccc([N+](=O)[O-])cc1Cl
Activity (Mus musculus [1]): inactive | Activity (Mus musculus [2]): inactive | Activity (Mus musculus [9]): inactive | Activity (Mus musculus [3]): inactive | Activity (Mus musculus [23]): inactive | Activity (Mus musculus [5]): inactive

O=C1NC(=O)C(c2ccccc2)(c2ccccc2)N1 [PHENYTOIN]
Activity (Mus musculus [24]): Active | Activity (Mus musculus [25]): Active | Activity in animals (Rattus norvegicus [8]): 100% | Activity (Mus musculus [9]): inactive | ED50 (Rattus norvegicus [11]): > 800 mg/kg | Activity in animals (Rattus norvegicus [12]): 100% | Activity in animals (Rattus norvegicus [13]): 100% | TD50 [14]: > 3000 mg/kg | Activity in animals (Rattus norvegicus [15]): 100% | Activity (Mus musculus [5]): inactive | Activity (Mus musculus [26]): Active | Activity in animals (Rattus norvegicus [18]): 25% | Activity (Mus musculus [20]): inactive

Cc1ccc([N+](=O)[O-])cc1N1C(=O)c2ccccc2C1=O
Activity (Mus musculus [7]): Active | Activity (Mus musculus [27]): Active | Activity (Mus musculus [21]): Active | Activity (Mus musculus [22]): Active | Activity (Mus musculus [17]): Active | Activity (Mus musculus [28]): Active

Cc1cccnc1N1C(=O)c2ccccc2C1=O
Activity (Mus musculus [24]): Active | Activity in animals (Rattus norvegicus [8]): 50% | Toxicity (Rattus norvegicus [10]): No toxicity | Activity (Mus musculus [3]): inactive | Activity in animals (Rattus norvegicus [12]): 50% | Activity in animals (Rattus norvegicus [13]): 50% | Activity (Mus musculus [29]): Active | Activity (Mus musculus [4]): inactive | Activity in animals (Rattus norvegicus [15]): 25% | Activity (Mus musculus [5]): inactive | Activity (Mus musculus [30]): Active

Nc1ccc(N2C(=O)c3ccccc3C2=O)cc1
Activity (Mus musculus [31]): Active | Activity in animals (Rattus norvegicus [32]): 25% | Activity (Mus musculus [33]): inactive | Activity in animals (Rattus norvegicus [34]): 50% | Activity in animals (Rattus norvegicus [35]): No activity | Activity in animals (Rattus norvegicus [36]): 75% | Toxicity (Rattus norvegicus [37]): Not toxic | Activity (Mus musculus [4]): inactive | Activity (Mus musculus [17]): Active | Activity (Mus musculus [5]): inactive | Activity in animals (Rattus norvegicus [18]): 25% | Activity (Mus musculus [20]): inactive

COc1ccc(N2C(=O)c3ccccc3C2=O)c(OC)c1
Activity (Mus musculus [1]): inactive | Activity (Mus musculus [2]): inactive | Activity (Mus musculus [3]): inactive | Activity (Mus musculus [38]): inactive | Activity (Mus musculus [5]): inactive | Activity (Mus musculus [6]): inactive
